Activity calls are given as the source filed them. The rule behind the calls is not given here.
Tests used:
[1] = Inhibition of concanavalin A-stimulated lymphoproliferation in BALB/c mouse splenocytes at 10 ug/ml by MTT assay; assay type: functional; details: Splenocyte
[2] = Cytotoxicity against BALB/c mouse splenocytes at 10 ug/ml by MTT assay; assay type: cell-based; details: splenocyte
Method in brief: (§1)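 Run in parallel with the proliferation assay on splenocyte cultures without Con-A, with MTT colourimetric read-out. Cytotoxicity % = [1 − OD(cells+compd)/OD(cells)] × 100.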

[3] = Inhibition of concanavalin A-stimulated lymphoproliferation in BALB/c mouse splenocytes at 1 ug/ml by MTT assay; assay type: functional; details: Splenocyte
[4] = Cytotoxicity against BALB/c mouse splenocytes at 1 ug/ml by MTT assay; assay type: cell-based; details: splenocyte; method in brief: as §1
Macrophage [5] = test: Increase in nitric oxide production in normal rat alveolar macrophages; assay type: functional, cell-based
Macrophage [6] = test: Increase in nitric oxide production in LPS-pre-stimulated rat alveolar macrophages; assay type: functional, cell-based
Macrophage [7] = test: Increase in nitric oxide production in LPS-pre-stimulated rat alveolar macrophages at 100 ug/ml; assay type: functional
Lymphocyte = test: Reduction of rat lymphocyte stimulation by Graft-vs-Host assay relative to cyclophosphamide; assay type: functional; design: scale not given: the % may be the effect or the level left
Method in brief: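 In a Graft-vs-Host assay measuring immunosuppressant ability, cyclophosphamide at 100 mg/kg/day served as the reference drug.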

Macrophage [8] = test: Increase in nitric oxide production in LPS-pre-stimulated rat alveolar macrophages at 10 ug/ml; assay type: functional

## CCCCCCCCCCCCCCC(CO)NCCCC (stereo not given)
[1]
  inhibition at 10 µg/mL: 49.1%
[2]
  Activity: 16.4%

## CCCCCCCCCCCCCCC(CO)NC(=O)CCCC(=O)O (stereo not given)
[1]
  inhibition at 10 µg/mL: 49.1%
[2]
  Activity: 14.5%

## CCCCCCCCCCCCCCC(C(=O)O)N(CCCC)CCCC (stereo not given)
[1]
  inhibition at 10 µg/mL: 47.8%
[2]
  Activity: 12.5%

## CCCCCCCCCCCCCCC(CO)NCCCCCCCCCC (stereo not given)
[1]
  inhibition at 10 µg/mL: 59.8%
[3]
  inhibition at 1 µg/mL: 12%
[2]
  Activity: 12.6%
[4]
  Activity: 6.6%

## CCCCCCCCCCCCCCC(CO)NCC (stereo not given)
[1]
  inhibition at 10 µg/mL: 72.9%
[3]
  inhibition at 1 µg/mL: 68.4%
[2]
  Activity: 17.1%
[4]
  Activity: 10.5%

## CCCCCCCCCCCCCCC(N)CO (stereo not given)
[1]
  inhibition at 10 µg/mL: 72.4%
[3]
  inhibition at 1 µg/mL: 68.7%
[2]
  Activity: 20.2%
[4]
  Activity: 15.1%

## CCCCCCCCCCCCCCC(COCc1ccccc1)NC(=O)CCCC(=O)OC (stereo not given)
[1]
  inhibition at 10 µg/mL: 3.4%
[2]
  Activity: 2.5%
Macrophage [5]
  Activity: inactive
Macrophage [6]
  Activity: inactive

## CCCCCCCCCCCCCCC(C(=O)O)N(CC)CC (stereo not given)
[1]
  inhibition at 10 µg/mL: 43.1%
[2]
  Activity: 12.1%

## CCCCCCCCCCCCCCC(N)CN(CC)CC (stereo not given)
[1]
  inhibition at 10 µg/mL: 84.5%
[3]
  inhibition at 1 µg/mL: 74.2%
[2]
  Activity: 24.2%
[4]
  Activity: 1.7%
Macrophage [5]
  Activity: inactive
Macrophage [6]
  Activity: inactive

## CCCCCCCCCCCCCCC(N)COCc1ccccc1 (stereo not given)
[1]
  inhibition at 10 µg/mL: 79.1%
[3]
  inhibition at 1 µg/mL: 0%
[2]
  Activity: 12.2%
[4]
  Activity: 0%
Macrophage [5]
  Activity: inactive
Macrophage [6]
  Activity: inactive

## CCCCCCCCCCCCCCC(CO)NCCCCCC (stereo not given)
[1]
  inhibition at 10 µg/mL: 78.4%
[3]
  inhibition at 1 µg/mL: 74.1%
[2]
  Activity: 14.6%
[4]
  Activity: 5%
Macrophage [5]
  Activity: inactive
Macrophage [7]
  Activity: 25%
Lymphocyte
  Activity: 63%

## CCCCCCCCCCCCCCC(CO)NC(=O)CCCC(=O)OC (stereo not given)
[1]
  inhibition at 10 µg/mL: 50.2%
[2]
  Activity: 18.9%

## CCCCCCCCCCCCCCC(CNC(=O)CCCC(=O)O)NC(=O)OC(C)(C)C (stereo not given)
[1]
  inhibition at 10 µg/mL: 80.8%
[3]
  inhibition at 1 µg/mL: 19.3%
[2]
  Activity: 1.2%
[4]
  Activity: 0%
Macrophage [6]
  Activity: inactive

## CCCCCCCCCCCCCCC(CN)NC(=O)OC(C)(C)C (stereo not given)
[1]
  inhibition at 10 µg/mL: 81.2%
[3]
  inhibition at 1 µg/mL: 73.4%
[2]
  Activity: 4.3%
[4]
  Activity: 4.2%
Macrophage [5]
  Activity: inactive
Macrophage [7]
  Activity: 29%
Macrophage [8]
  Activity: 20%
Lymphocyte
  Activity: 32%

## CCCCCCCCCCCCCCC(CN(CC)CC)NC(=O)OC(C)(C)C (stereo not given)
[1]
  inhibition at 10 µg/mL: 89.5%
[3]
  inhibition at 1 µg/mL: 65.2%
[2]
  Activity: 7.8%
[4]
  Activity: 6.5%

## CCCCCCCCCCCCCCC(COCc1ccccc1)N(CC)CC (stereo not given)
[1]
  inhibition at 10 µg/mL: 72.6%
[3]
  inhibition at 1 µg/mL: 71.6%
[2]
  Activity: 15.6%
[4]
  Activity: 14.1%

## CCCCCCCCCCCCCCC(COCc1ccccc1)NC(=O)CCCC(=O)O (stereo not given)
[1]
  inhibition at 10 µg/mL: 65.4%
[3]
  inhibition at 1 µg/mL: 27.8%
[2]
  Activity: 6.4%
[4]
  Activity: 0%
Macrophage [5]
  Activity: inactive
Macrophage [6]
  Activity: inactive

## CCCCCCCCCCCCCCC(N)CNC(=O)CCCC(=O)O (stereo not given)
[1]
  inhibition at 10 µg/mL: 51%
[2]
  Activity: 12.8%
Macrophage [5]
  Activity: inactive
Macrophage [6]
  Activity: inactive

## CCCCCCCCCCCCCCC(CO)N(CCCC)CCCC (stereo not given)
[1]
  inhibition at 10 µg/mL: 50.3%
[2]
  Activity: 11.7%

## CCCCCCCCCCCCCCC(COCc1ccccc1)NCC (stereo not given)
[1]
  inhibition at 10 µg/mL: 49.8%
[2]
  Activity: 11.9%

## CCCCCCCCCCCCCCC(NCCCC)C(=O)O (stereo not given)
[1]
  inhibition at 10 µg/mL: 32.9%
[2]
  Activity: 5.1%

## CCCCCCCCCCCCCCC(CO)N(CC)CC (stereo not given)
[1]
  inhibition at 10 µg/mL: 79.5%
[3]
  inhibition at 1 µg/mL: 74.8%
[2]
  Activity: 12.8%
[4]
  Activity: 7.5%

## CCCCCCCCCCCCCCC(NC(=O)OC(C)(C)C)C(=O)O (stereo not given)
[1]
  inhibition at 10 µg/mL: 32.9%
[2]
  Activity: 5.1%

## CCCCCCCCCCCCCCC(N)CN (stereo not given)
[1]
  inhibition at 10 µg/mL: 50.1%
[2]
  Activity: 2.5%

Reference: ChEMBL document CHEMBL1146160, “Synthesis and evaluation of some lipidic aminoalcohols and diamines as immunomodulators” (Bioorg Med Chem Lett, 2006)
